The target of assay [1] is T1, C5a anaphylatoxin chemotactic receptor 1 (Homo sapiens, UniProt P21730).
T1 sequence (P21730 whole entry): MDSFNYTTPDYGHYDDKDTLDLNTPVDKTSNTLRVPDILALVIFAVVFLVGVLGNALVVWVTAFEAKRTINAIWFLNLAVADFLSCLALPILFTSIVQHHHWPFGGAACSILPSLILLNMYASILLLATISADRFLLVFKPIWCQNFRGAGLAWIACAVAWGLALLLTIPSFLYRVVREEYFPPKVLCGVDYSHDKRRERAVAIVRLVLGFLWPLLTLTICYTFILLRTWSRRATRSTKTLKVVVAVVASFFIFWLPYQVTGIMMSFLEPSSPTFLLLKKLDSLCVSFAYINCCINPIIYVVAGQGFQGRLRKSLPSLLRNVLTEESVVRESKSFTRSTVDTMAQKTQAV
Put plainly: Inhibition of [125I]C5a binding to C5a anaphylatoxin chemotactic receptor in PMNL intact cells; inactive. In kind it is cell-based. In a few lines: (§1)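 Intact human PMNL isolated from peripheral blood by one-step density centrifugation. Cells incubated 20 min at 23 °C with [125I]C5a (1 × 10⁻⁹ M), test peptide and protease inhibitors. Cells separated from free ligand by centrifugation through silicone oil at 10000g; pellet γ counts read.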

Assay [2] has as its target T1, C5a anaphylatoxin chemotactic receptor 1. The assay is described as follows: Inhibition of [125I]C5a binding to C5a anaphylatoxin chemotactic receptor in PMNL membranes. In kind it is cell membranes.
For assay [3] the target is unchanged. The assay is described as follows: Inhibition of [125I]C5a binding to anaphylatoxin chemotactic receptor of PMNL membranes.
Assay [4] shares this target. Put plainly: Inhibition of [125I]C5a binding to anaphylatoxin chemotactic receptor of PMNL cells. It is filed as cell-based. The gist of the method:
as §1

The target is the same in assay [5]. Put plainly: Inhibition of [125I]-C5a anaphylatoxin chemotactic receptor binding to PMNL membranes.

Where a SMILES comes first, the peptide text is derived from it. Bridges are numbered along the chain shown (N, C = ends). The star is where a group is joined. Acm = CC(=O)NC*

In the case of `CSCC[C@H](NC(=O)[C@H](CC(=O)O)NC(=O)[C@H](CCCCN)NC(=O)[C@@H](N)Cc1c[nH]cn1)C(=O)N[C@@H](CCC(N)=O)C(=O)N[C@@H](CC(C)C)C(=O)NCC(=O)N[C@@H](CCCN=C(N)N)C(=O)O` (H-HKDMQLGR-OH), the Ki entry is “Not Active” in assay [1] and 300 µM in assay [2]. On to `CC[C@H](C)[C@H](NC(=O)[C@H](CCCNC(=N)N)NC(=O)[C@H](C)NC(=O)[C@H](C)NC(=O)[C@H](CCCNC(=N)N)NC(=O)[C@H](CCC(N)=O)NC(=O)[C@H](CCC(=O)O)NC(=O)[C@H](CSCNC(C)=O)NC(=O)[C@@H](NC(C)=O)[C@@H](C)O)C(=O)N[C@@H](CO)C(=O)N[C@@H](CC(C)C)C(=O)O` (Ac-TC(Acm)EQRAARISL-OH), for which the Ki entry in assay [3] and in assay [4] was “Not Active” throughout. With `CC[C@H](C)[C@H](NC(=O)[C@H](CCC(=O)O)NC(=O)[C@H](CCC(=O)O)NC(=O)[C@@H](NC(=O)[C@H](CCCCN)NC(=O)[C@H](CCCCN)NC(=O)[C@H](CCC(N)=O)NC(=O)[C@H](CC(C)C)NC(=O)[C@@H](N)[C@@H](C)O)[C@@H](C)CC)C(=O)N[C@@H](C)C(=O)N[C@@H](C)C(=O)N[C@@H](CCCCN)C(=O)N[C@@H](Cc1ccc(O)cc1)C(=O)N[C@@H](CCCCN)C(=O)O` (H-TLQKKIEEIAAKYK-OH), the Ki entry in assay [3] and in assay [4] was “Not Active” in each case. Consider `CC(=O)NCSC[C@H](NC(=O)[C@H](C)NC(=O)[C@H](CCCCN)NC(=O)[C@H](CCCCN)NC(=O)[C@@H](NC(=O)[C@@H](NC(=O)[C@@H](N)CO)C(C)C)C(C)C)C(=O)N[C@@H](Cc1ccc(O)cc1)C(=O)N[C@@H](CC(=O)O)C(=O)NCC(=O)N[C@@H](C)C(=O)O` (H-SVVKKAC(Acm)YDGA-OH), for which the Ki entry in assay [3] and in assay [4] was “Not Active” in each case. Turning to `CC[C@H](C)[C@H](NC(=O)[C@H](CC(N)=O)NC(=O)[C@H](C)NC(=O)[C@H](CCCN=C(N)N)NC(=O)[C@H](CC(C)C)NC(=O)[C@H](CCC(N)=O)NC(=O)[C@@H](N)CO)C(=O)N[C@@H](CO)C(=O)N[C@@H](Cc1c[nH]cn1)C(=O)N[C@@H](CCCCN)C(=O)N[C@@H](CC(=O)O)C(=O)N[C@@H](CCSC)C(=O)N[C@@H](CCC(N)=O)C(=O)N[C@@H](CC(C)C)C(=O)NCC(=O)N[C@@H](CCCN=C(N)N)C(=O)O` (H-SQLRANISHKDMQLGR-OH), in assay [4], the Ki entry is reported as “Not Active”. In turn, `CC[C@H](C)[C@H](N)C(=O)N[C@@H](CO)C(=O)N[C@@H](Cc1cnc[nH]1)C(=O)N[C@@H](CCCCN)C(=O)N[C@@H](CC(=O)O)C(=O)N[C@@H](CCSC)C(=O)N[C@@H](CCC(N)=O)C(=O)N[C@@H](CC(C)C)C(=O)NCC(=O)N[C@@H](CCCNC(=N)N)C(=O)O` [ISHKDMQLGR] (H-ISHKDMQLGR-OH) returned a Ki in assay [2] of 300 µM. The compound `CC[C@H](C)[C@H](NC(=O)[C@H](CC(N)=O)NC(=O)[C@H](C)NC(=O)[C@H](CCCNC(=N)N)NC(=O)[C@H](CC(C)C)NC(=O)[C@H](CCC(N)=O)NC(=O)[C@H](CO)NC(=O)[C@H](C)NC(=O)[C@@H](NC(=O)[C@@H](NC(=O)[C@H](CCSC)NC(=O)[C@H](CCSC)NC(=O)[C@H](CCC(=O)O)NC(=O)[C@@H](NC(=O)[C@@H](N)Cc1ccccc1)[C@@H](C)O)C(C)C)C(C)C)C(=O)N[C@@H](CO)C(=O)N[C@@H](Cc1cnc[nH]1)C(=O)N[C@@H](CCCCN)C(=O)N[C@@H](CC(=O)O)C(=O)N[C@@H](CCSC)C(=O)N[C@@H](CCC(N)=O)C(=O)N[C@@H](CC(C)C)C(=O)NCC(=O)N[C@@H](CCCNC(=N)N)C(=O)O` (H-FTEMMVVASQLRANISHKDMQLGR-OH) displayed a Ki in assay [5] of 100 µM.

In assay [5], `CC[C@H](C)[C@H](NC(=O)[C@H](CC(N)=O)NC(=O)[C@H](C)NC(=O)[C@H](CCCNC(=N)N)NC(=O)[C@H](CC(C)C)NC(=O)[C@H](CCC(N)=O)NC(=O)[C@H](CO)NC(=O)[C@H](C)NC(=O)[C@@H](NC(=O)[C@@H](NC(=O)[C@H](CCSC)NC(C)=O)C(C)C)C(C)C)C(=O)N[C@@H](CO)C(=O)N[C@@H](Cc1cnc[nH]1)C(=O)N[C@@H](CCCCN)C(=O)N[C@@H](CC(=O)O)C(=O)N[C@@H](CCSC)C(=O)N[C@@H](CCC(N)=O)C(=O)N[C@@H](CC(C)C)C(=O)NCC(=O)N[C@@H](CCCNC(=N)N)C(=O)O` (Ac-MVVASQLRANISHKDMQLGR-OH) yielded a Ki of 50 µM. In the case of `CC[C@H](C)[C@H](NC(=O)[C@H](CC(N)=O)NC(=O)[C@H](C)NC(=O)[C@H](CCCN=C(N)N)NC(=O)[C@H](CC(C)C)NC(=O)[C@H](CCC(N)=O)NC(=O)[C@H](CO)NC(=O)[C@H](C)NC(=O)[C@@H](NC(=O)[C@@H](NC(=O)[C@H](CCSC)NC(C)=O)C(C)C)C(C)C)C(=O)N[C@@H](CO)C(=O)N[C@@H](Cc1c[nH]cn1)C(=O)N[C@@H](CCCCN)C(=O)N[C@@H](CC(=O)O)C(=O)N[C@@H](CCSC)C(=O)N[C@@H](CCC(N)=O)C(=O)N[C@@H](CC(C)C)C(=O)NCC(=O)N[C@@H](CCCN=C(N)N)C(=O)O` (Ac-MVVASQLRANISHKDMQLGR-OH), in assay [4], the Ki entry is listed as “Not Active”. On to `CC[C@H](C)[C@@H]1NC(=O)[C@H](CCC(=O)O)NC(=O)[C@H](CCC(=O)O)NC(=O)[C@@H](NC(=O)[C@H](CCCCN)NC(=O)[C@H](CCCCN)NC(=O)[C@H](CCC(N)=O)NC(=O)[C@H](CC(C)C)NC(=O)[C@@H](N)[C@@H](C)O)CSSC[C@@H](C(=O)N[C@@H](Cc2ccc(O)cc2)C(=O)N[C@@H](CC(=O)O)C(=O)NCC(=O)N[C@@H](C)C(=O)O)NC(=O)[C@H](C)NC(=O)[C@H](CCCCN)NC(=O)[C@H](CCCCN)NC(=O)[C@H](C(C)C)NC(=O)[C@H](C(C)C)NC(=O)[C@H](CO)NC(=O)[C@H](Cc2c[nH]cn2)NC(=O)[C@H](CCCCN)NC(=O)[C@H](Cc2ccc(O)cc2)NC(=O)[C@H](CCCCN)NC(=O)[C@H](C)NC(=O)[C@H](C)NC1=O` (H-TLQKKCEEIAAKYKHSVVKKACYDGA-OH; disulfide 6-22), for which the Ki entry in assay [3] and in assay [4] was “Not Active” in each case. For `CC[C@H](C)[C@H](N)C(=O)N[C@@H](CO)C(=O)N[C@@H](Cc1c[nH]cn1)C(=O)N[C@@H](CCCCN)C(=O)N[C@@H](CC(=O)O)C(=O)N[C@@H](CCSC)C(=O)N[C@@H](CCC(N)=O)C(=O)N[C@@H](CC(C)C)C(=O)NCC(=O)N[C@@H](CCCN=C(N)N)C(=O)O` [ISHKDMQLGR] (H-ISHKDMQLGR-OH), the Ki result in assay [1] is “Not Active”. Turning to `CC(C)C[C@H](NC(=O)[C@H](CCC(N)=O)NC(=O)[C@H](CO)NC(=O)[C@H](C)NC(=O)[C@@H](NC(=O)[C@@H](NC(=O)[C@H](C)N)C(C)C)C(C)C)C(=O)N[C@@H](CCCN=C(N)N)C(=O)O` (H-AVVASQLR-OH), the Ki entry in assay [3] and in assay [4] was “Not Active” each time. In the case of `CC[C@H](C)[C@H](NC(=O)[C@H](CCCN=C(N)N)NC(=O)[C@H](C)NC(=O)[C@@H](N)CSCNC(C)=O)C(=O)N[C@@H](CO)C(=O)N[C@@H](CC(C)C)C(=O)NCC(=O)N1CCC[C@H]1C(=O)N[C@@H](CCCN=C(N)N)C(=O)N[C@@H](CCSC)C(=O)N[C@@H](CSCNC(C)=O)C(=O)N[C@@H](CCCCN)C(=O)O` (H-C(Acm)ARISLGPRMC(Acm)K-OH), the Ki result in assay [3] and in assay [4] was “Not Active” throughout.

With `CSCC[C@H](NC(=O)[C@H](CC(=O)O)NC(=O)[C@H](CCCCN)NC(=O)[C@H](Cc1c[nH]cn1)NC(C)=O)C(=O)N[C@@H](CCC(N)=O)C(=O)N[C@@H](CC(C)C)C(=O)NCC(=O)N[C@@H](CCCN=C(N)N)C(=O)O` (Ac-HKDMQLGR-OH), in assay [1], the Ki entry is recorded as “Not Active”. Regarding `CC(C)[C@@H]1NC(=O)[C@H](CO)NC(=O)[C@H](Cc2c[nH]cn2)NC(=O)[C@H](CCCCN)NC(=O)[C@H](Cc2ccc(O)cc2)NC(=O)[C@H](CCCCN)NC(=O)[C@H](C)NC(=O)[C@@H](N)CSSC[C@@H](C(=O)O)NC(=O)[C@H](C(C)C)NC1=O` (H-CAKYKHSVVC-OH; disulfide 1-10), the Ki result in assay [3] and in assay [4] was “Not Active” each time.

For `CC(C)[C@H](NC(=O)[C@H](CO)NC(=O)[C@H](Cc1c[nH]cn1)NC(=O)[C@@H](N)CCCCN)C(=O)N[C@H](C(=O)N[C@@H](CCCCN)C(=O)N[C@@H](CCCCN)C(=O)O)C(C)C` (H-KHSVVKK-OH), the Ki entry in assay [3] and in assay [4] was “Not Active” throughout. `CSCC[C@H](NC(=O)[C@H](CC(=O)O)NC(=O)[C@H](CCCCN)NC(=O)[C@H](Cc1cnc[nH]1)NC(C)=O)C(=O)N[C@@H](CCC(N)=O)C(=O)N[C@@H](CC(C)C)C(=O)NCC(=O)N[C@@H](CCCNC(=N)N)C(=O)O` (Ac-HKDMQLGR-OH) returned a Ki in assay [2] of 150 µM. As for `CC(C)[C@H](NC(=O)[C@H](C)NC(=O)[C@H](C)NC(=O)CNC(=O)[C@H](CC(=O)O)NC(=O)[C@H](Cc1ccc(O)cc1)NC(=O)[C@H](C)NC(=O)[C@H](C)NC(=O)[C@H](CCCCN)NC(=O)[C@H](CCCCN)NC(=O)[C@@H](NC(=O)[C@@H](NC(=O)[C@H](CO)NC(=O)[C@@H](N)Cc1c[nH]cn1)C(C)C)C(C)C)C(=O)N[C@@H](CC(N)=O)C(=O)N[C@@H](CC(N)=O)C(=O)N[C@@H](CC(=O)O)C(=O)N[C@@H](CCC(=O)O)C(=O)O` (H-HSVVKKAAYDGAAVNNDE-OH), the Ki result in assay [3] and in assay [4] was “Not Active” in each case. On to `CC(=O)N[C@@H](C)C(=O)N[C@@H](C)C(=O)N[C@@H](CCCCN)C(=O)N[C@@H](Cc1ccc(O)cc1)C(=O)N[C@@H](CCCCN)C(=O)N[C@@H](Cc1c[nH]cn1)C(=O)N[C@@H](CO)C(=O)N[C@H](C(=O)N[C@H](C(=O)N[C@@H](CCCCN)C(=O)N[C@@H](CCCCN)C(=O)O)C(C)C)C(C)C` (Ac-AAKYKHSVVKK-OH), for which the Ki result in assay [3] and in assay [4] was “Not Active” throughout.

Broadly, the Ki is the dissociation constant of the complex between target and ligand, obtained from inhibition or displacement.

The values above are taken from ChEMBL document CHEMBL1125281, “Identification and synthesis of a receptor binding site of human anaphylatoxin C5a” (J Med Chem, 1991).
